# Shown are actives, neighbours in structure and some others; about 3.1% of the full set was active somewhere.
# A1 inh = inhibitors of the anti-apoptotic protein A1, read as caspase activation | MEF A1-2A-BIM cells, Caspase-Glo 3/7 luminescence, 3 h; percent of clofoctol response, vehicle zero | actives 0.066% (n = 330,000) | AID 2462 | caspase activation, % (no concentration beside the values);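 active = over half of replicate activation scores above 10%, or exactly half above 10 with the replicate mean above 10; inconclusive = replicate mean below 10 yet half the replicates above 10; inactive = over half of replicates below 10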
# CSC inhib = cancer stem cell inhibition | inhibition, % at 7.5 µM | actives 1.1% (n = 300,000) | cancer stem cell-like cells viability, luminescence; in the data active = inhibition above about 75%; inconclusive = no clear call, values can overlap the other calls; tested in HMLE shEcad cells
# T cruzi inh = T. cruzi replication inhibition | T. cruzi beta-gal in NIH3T3, luminescence, 90 h | inhibition, % (concentration not given with the values) | actives 1.4% (n = 300,000) | AID 1885;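 active = mean inhibition across valid replicates above about 55%, limit read from the data; inconclusive = mean below that limit but half or more replicates reach it; inactive = mean below it, under half of replicates reach it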;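 note: signal also drops with host cell toxicity which is not excluded here; 0% = plate median of DMSO wells and 100% = zero luminescence signal; higher percent means less beta-gal luminescence so fewer parasites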
#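 Incubation – ≥90 h infection period, 3 h prior cell attachment · System – NIH/3T3 fibroblasts plus reporter T. cruzi · Doses – compound pinned at 50 nL/well, DMSO · Read-out basis – percent inhibition of parasite-derived β-gal signal · Signal – luminescent β-galactosidase signal after 60 min lysis · Also added – 5000 T. cruzi trypomastigotes/well · Medium – Low-serum DMEM with 2% FBS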
# Calb FLC = affects C. albicans growth with fluconazole; C. albicans CaCi-2 + fluconazole, Alamar Blue growth, 48 h; growth inhibition, % (concentration not given with the values); actives 0.57% (n = 300,000); AID 1979;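 active = growth inhibition above about 58% in most replicates, limit read from the data, passing the limit was not always enough; inconclusive = exactly half the replicates above a set limit; inactive = most replicates below a set limit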;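 note: all wells also contain fluconazole at 8 µg/ml as a sub-toxic cotreatment; 0% = median of DMSO wells and 100% = median of geldanamycin control wells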
# Beta cell apopt = blocks beta cell apoptosis; INS-1E cytokine-induced death, ATP luminescence, 48 h; percent of positive-control rescue, neutral wells zero; protection from apoptosis, % (test concentration not listed); actives 0.8% (n = 300,000);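 active = Every replicate reaches about 75%, or at least half do and their mean reaches it too, limit read from the data; inconclusive = At least half of replicates reach the limit but their mean does not; inactive = Under half of replicates reach the limit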;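 note: 0% = cytokine-treated negative control wells and 100% = positive control rescue; higher means more ATP so stronger rescue from cytokine killing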
# TAG inh = inhibitors of triacylglycerol accumulation | H9c2 cells, Nile Red lipid (TAG) fluorescence; cells loaded with 200 µM oleic acid | inhibition, % at 12.5 µM | actives 0.66% (n = 230,000);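 active = pattern-corrected inhibition of lipid staining of at least 50% with the nuclear-stain viability signal not falling by more than 50%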;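 note: 0% = DMSO wells and 100% = triacsin C control wells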
# Active calls of the source: *; ? = inconclusive; · = no result given; ! = a repeat was not active.
SMILES,A1 inh,CSC inhib,T cruzi inh,Calb FLC,Beta cell apopt,TAG inh
Cc1cccc(NC(=S)N/N=C/c2ccc([N+](=O)[O-])s2)c1,-2,125*,52,-7,103*,-43
O=C(NCc1cccnc1)C(=O)Nc1nc(C23CC4CC(CC(C4)C2)C3)cs1,0,13,-7,-4,161*,11
COc1ccc(Br)c(C(=O)OCC(=O)N2CCC(Cc3ccccc3)CC2)c1,·,·,·,·,·,-40
Cc1c(C(N)=O)c(-c2ccccc2)nn1-c1ccccc1,-1,-8,-24,6,-4,·
CC1Cc2ccccc2N1C(=O)CN1C(=O)NC2(CCCCC2)C1=O (stereo unspecified),1,4,·,·,2,13
O=[N+]([O-])c1nn(-c2ccc3c(c2)OCCO3)n(O)c1=NCc1ccc(F)cc1,-4,-4,61*,7,2,·
CC(OC(=O)Nc1ccccc1)C(=O)OC1CCCCC1 (stereo unspecified),·,·,·,·,·,-13
O=C(CN(c1cccc(C(F)(F)F)c1)S(=O)(=O)c1ccc(Cl)c([N+](=O)[O-])c1)NCc1ccccc1,0,85*,-8,3,-8,·
O=C1CC(c2ccc3c(c2)OCCO3)Oc2ccc([N+](=O)[O-])cc21 (stereo unspecified),-13,77*,-9,37,9,·
O=[N+]([O-])c1cccnc1N1CCC(c2cc(-c3ccc(Cl)cc3Cl)n[nH]2)CC1,0,106*,44,-9,1,-46
CC(C)C(=O)N[C@@H]1c2ccccc2CC[C@@H]1O,·,·,·,·,·,-4
Cc1ccc(O)c(N=NC2=C(O)CC(C)(C)CC2=O)c1,-1,26,-1,85*,·,·
OCCCn1c(C2CCCN2c2nc(-c3ccc(Cl)cc3)cs2)nc2cc(Cl)c(Cl)cc21 (stereo unspecified),0,11,-1,16,-1,39
Cn1nc(C(=O)Nc2cc(Cl)ccc2N2CCCC2)c2ccccc2c1=O,-1,·,·,·,18,5
NS(=O)(=O)c1cccc(NC(=O)COC(=O)CCc2ccccc2)c1,0,9,-3,-3,5,·
Cc1ccc(C)c(NC(=O)/C(C#N)=C/c2cn(CC(=O)NCc3ccco3)c3ccccc23)c1,5,82*,11,43,95*,·
CC(Oc1ccc(Cl)cc1Cl)c1nc(-c2ccc(NC(=O)c3ccncc3)cc2)no1 (stereo unspecified),0,83*,55*,15,·,·
COC(=O)c1ccc(NC(=O)c2nc(S(=O)(=O)Cc3cccc(C)c3)ncc2Cl)cc1,2,110*,-9,0,75*,·
FC(F)Oc1ccc(-c2c[n+]3c(n2-c2ccccc2)CCCCC3)cc1,?,-8,36,1,8,-10
c1csc(-c2csc3nc(CN4CCOCC4)nc(NCc4ccc5c(c4)OCO5)c23)c1,0,38,57*,0,11,-3
CCC(C)N(C(=O)CSc1nnc2ccccn12)C1CCS(=O)(=O)C1 (stereo unspecified),·,·,·,·,·,16
O=[N+]([O-])c1ccc(Nc2ccccc2)c2nonc12,0,-4,6,89*,14,·
O=C(CCC1CCCN(c2ncccn2)C1)NCc1ccccc1F (stereo unspecified),2,-16,9,9,-1,-1
O=C1/C(=C\c2ccc(O)cc2)SC(=S)N1Cc1ccccc1,1,-13,6,20,9,·
C=C(C)COc1ccc(-c2n[nH]c(C)c2-c2ccc(Br)cc2)c(O)c1,0,101*,28,-3,-2,·
SMILES,A1 inh,CSC inhib,T cruzi inh,Calb FLC,Beta cell apopt,TAG inh
CC(C)CC1NC(=O)C(CC(C)C)N(CO)C1=O (stereo unspecified),·,·,·,·,·,2
COc1cc(OC)c2cc(C(=O)N/N=C/c3ccccc3O)[nH]c2c1,0,71,9,81*,85*,·
COc1cc(C(=O)NCCC(C)C)ccc1OCc1ccc(Cl)cc1Cl,0,-15,70*,2,18,·
Cc1ccc(NC(=O)C(C)OC(=O)/C=C/c2ccccc2)cc1S(=O)(=O)N1CCOCC1 (stereo unspecified),0,-4,-5,2,·,3
COc1ccc(OC)c2sc(NC(=O)CCSc3ccccc3)nc12,0,42,26,3,4,20
CC(=O)C[C@@H](O)CC(=O)[C@@H]1OC(=O)[C@@H](C)CCCCc2ccccc21,·,·,·,·,·,1
CC(C)[C@@H]1CC[C@@H](C)c2c(-c3ccccc3)n[nH]c21,0,101*,42,28,-1,·
Cc1ccccc1C(=O)NC1CCN(C(=O)Nc2ccc(F)cc2)CC1,0,-1,-2,2,1,·
COc1cc(/C=C/C(=O)OCC(=O)NC(=O)C2COc3ccccc3O2)ccc1OC(F)F (stereo unspecified),0,-7,·,·,0,22
CN1CCN(Cc2ccc(OCc3ccccc3)cc2)CC1,0,38,52,-8,18,·
Cc1ccc(-c2c[n+]3c(n2-c2ccccc2)SCC3)cc1,1,6,66*,?,106*,-10
COc1ccc(NS(=O)(=O)c2ccc(N3CCCCC3)c(NC(=O)C(C)NC(N)=O)c2)cc1 (stereo unspecified),0,-6,·,·,-2,0
CN(Cc1cnc2nc(N)nc(N)c2n1)c1ccc(C(=O)N[C@@H](CCC(=O)O)C(=O)O)cc1,-1,86*!,1,-7,5,18
COc1cc(O)c(C(CCN2CCOCC2)c2ccc3c(c2)OCO3)c(OC)c1 (stereo unspecified),1,-2,-7,7,-5,9
COc1cccc2[nH]c3c(N4CCCCC4)ncnc3c12,1,7,16,-23,10,·
Cc1ccccc1C(=O)Nc1ccc(S(=O)(=O)N2CCCC2)cc1,-1,3,-4,-11,4,·
Cc1ccc(NC(=O)c2cc(-c3cccc(O)c3)on2)cc1C,0,80*,14,-2,2,12
C#CCOCCOCCOCCNc1nc(N2CCN(C(=O)CCCCCCCCCCNC(=O)[C@@H](CCC(=O)O)n3cc(CCCCCN)nn3)CC2)nc(N2CCN(C(=O)CCCCCCCCCCNC(=O)[C@H](CO)n3cc(CCCCCN)nn3)CC2)n1,?,-14,·,·,-17,-23
C=C(C)c1cccc(C(C)(C)NC(=O)N2CCCC2)c1,0,-8,4,-27,-2,·
N=c1c2c(-c3ccccc3)c(-c3ccccc3)n(Cc3ccccc3)c2ncn1CCO,0,8,57*,97*,8,·
CC(C)CN(C(=O)COC(=O)C12CC3CC(CC(C3)C1)C2)c1c(N)n(Cc2ccccc2)c(=O)[nH]c1=O,-1,23,6,·,99*,9
COc1cccc(/C=N/NC(=S)NC2CC3CC2C2C=CCC32)c1O (stereo unspecified),0,0,-19,13,2,11
